Our source for the RBA and Drug metabolism values is ChEMBL document CHEMBL3244378, “Antiestrogens and antiestrogen metabolites: preparation of tritium-labeled (+/-)-cis-3-[p-(1,2,3,4-tetrahydro-6-methoxy-2-phenyl-1-naphthyl)phenoxyl]-1,2-propanediol (U-23469) and characterization and synthesis of a biologically important metabolite” (J Med Chem, 1979).

Data set [1] deals with T1, Estrogen receptor (Rattus norvegicus) (UniProt P06211).
T1 sequence (whole entry): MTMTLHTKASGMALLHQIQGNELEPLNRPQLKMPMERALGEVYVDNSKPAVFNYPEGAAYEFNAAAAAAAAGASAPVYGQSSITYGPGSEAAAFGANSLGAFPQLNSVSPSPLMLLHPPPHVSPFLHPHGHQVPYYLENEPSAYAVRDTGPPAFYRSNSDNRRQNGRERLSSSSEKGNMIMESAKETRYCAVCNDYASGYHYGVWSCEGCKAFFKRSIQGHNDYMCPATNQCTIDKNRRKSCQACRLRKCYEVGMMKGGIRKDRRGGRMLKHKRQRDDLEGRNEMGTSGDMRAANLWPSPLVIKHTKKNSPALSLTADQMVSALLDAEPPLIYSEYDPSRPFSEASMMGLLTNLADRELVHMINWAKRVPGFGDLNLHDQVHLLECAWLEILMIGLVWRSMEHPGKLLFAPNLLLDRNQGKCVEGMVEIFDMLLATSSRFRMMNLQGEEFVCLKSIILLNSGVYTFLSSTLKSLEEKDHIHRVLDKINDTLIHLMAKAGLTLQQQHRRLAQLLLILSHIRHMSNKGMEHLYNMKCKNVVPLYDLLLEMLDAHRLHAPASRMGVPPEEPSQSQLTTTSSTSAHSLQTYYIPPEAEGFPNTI
The experiment in a line: Displacement of [3H]-estradiol from estrogen receptor in rat uterine cytosol at 10^-4 to 10^-10 M after 16 hrs relative to estradiol. To be noted: Uterus. (In a radioligand displacement assay an active substance lowers the binding of a labelled ligand.)

Data set [2] in a line: Drug metabolism in rat uterine nuclear fraction assessed as metabolite level at 25 ug, sc after 1 hr by TLC analysis. The note with it: in vivo. The format is ADME, organism-based. The method in brief:
(§1)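 Immature rats given tritiated antiestrogen, 25 μg sc per rat. At 1 and 13 h, serum was prepared and extracted with ethyl acetate. Uteri were homogenized, the nuclear pellet washed three times, then extracted with ethanol. Extracts were concentrated, run on silica gel TLC in anesthetic ether–ethanol (98:2), and radioactivity counted by liquid scintillation.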

Data set [3] is described as follows: Drug metabolism in rat uterine nuclear fraction assessed as 1-(p-Hydroxyphenyl)-2-phenyl-6-methoxy-1,2,3,4-tetrahydronaphthalene level at 25 ug, sc after 18 hrs by TLC analysis. To be noted: in vivo. Type of data set: ADME, organism-based.
Data set [4] concerns Serum. The experiment in a line: Drug metabolism in rat serum assessed as metabolite level at 25 ug, sc after 1 hr by TLC analysis. Type of data set: ADME, organism-based. The note with it: in vivo. The method in brief: as §1
Data set [5] can be described thus: Drug uptake in rat estrogen receptor expressing uterine at 25 ug, sc after 13 hrs by high salt sucrose density gradient analysis in presence of unlabeled estradiol. Type of data set: ADME, organism-based, Uterus. To be noted: in vivo. The method, boiled down:
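Rats pretreated 1 h in vivo with 5 μg unlabeled estradiol or saline vehicle, then given 25 μg tritiated antiestrogen sc. Uteri excised; washed 800g nuclear pellet extracted 1 h at 0 °C with buffer containing 0.4 M KCl. Extract charcoal-dextran treated, ¹⁴C ovalbumin and γ-globulin markers added. High-salt sucrose gradients spun 17 h, 4 °C, 270000g; 5S binding read.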

Data set [6] in a line: Drug metabolism in rat uterine nuclear fraction assessed as (5R,6S)-5-(4-hydroxyphenyl)-6-phenyl-5,6,7,8-tetrahydronaphthalen-2-ol level at 25 ug, sc after 18 hrs by TLC analysis. The format is ADME, organism-based. The note with it: in vivo.
The nature of data set [7]: Drug metabolism in rat uterine nuclear fraction assessed as 3-(4-((1R,2S)-6-hydroxy-2-phenyl-1,2,3,4-tetrahydronaphthalen-1-yl)phenoxy)propane-1,2-diol level at 25 ug, sc after 18 hrs by TLC analysis. Type of data set: ADME, organism-based. To be noted: in vivo.
Data set [8] can be described thus: Drug metabolism in rat uterine nuclear fraction assessed as metabolite level at 25 ug, sc after 13 hrs by TLC analysis. The format is ADME, organism-based. The note with it: in vivo. The method, boiled down: as §1
Data set [9] is described as follows: Drug metabolism in rat uterine nuclear fraction assessed as 1-[p-(2,3-Dihydroxyphenyl)phenyl]-2-phenyl-6-methoxy-1,2,3,4-tetrahydronaphthalene level at 25 ug, sc after 18 hrs by TLC analysis. Type of data set: ADME, organism-based. To be noted: in vivo.

In the case of `CC[C@H](c1ccc(O)cc1)[C@@H](CC)c1ccc(O)cc1`, in data set [1], the RBA was found to be 300.
Still for that read-out and setting: for `COc1ccc2c(c1)CC[C@@H]1[C@@H]2CC[C@]2(C)[C@@H](O)CC[C@@H]12` the value was 3; for `COc1ccc2c(c1)CC[C@H](c1ccccc1)[C@@H]2c1ccc(O)cc1`, 0.24.
Still for that read-out and setting: the value for `OCC(O)COc1ccc([C@@H]2c3ccc(O)cc3CC[C@@H]2c2ccccc2)cc1` (stereo partly specified) was 39.1.
Same read-out and setting: for `Oc1ccc([C@@H]2c3ccc(O)cc3CC[C@@H]2c2ccccc2)cc1` the value was 29.8.
Consider `COc1ccc2c(c1)CC[C@H](c1ccccc1)[C@@H]2c1ccc(OCC(O)CO)cc1` (mixture of isomers), for which the Drug metabolism entry in [2], in data set [3], in data set [4], in data set [5], in data set [6] and in data set [7] was “metabolite_detected” throughout. The Drug metabolism result in data set [8] and in data set [9] was “metabolite_detected” throughout. In [1], this molecule registered an RBA of 0.1.
In turn, `CC[C@H](c1ccc(O)cc1)[C@@H](CC)c1ccc(OC)cc1` (relative stereo) yielded an RBA in data set [1] of 19.3.
In data set [1], `CC[C@H](c1ccc(O)cc1)[C@@H](CC)c1ccc(OCC(O)CO)cc1` (relative stereo) showed an RBA of 6.9.
